# Measured values taken from ChEMBL document CHEMBL2021823, “Antiproliferative acetogenins from a Uvaria sp. from the Madagascar dry forest” (J Nat Prod, 2012).
# Legend:
# A2058 = assay: Antiproliferative activity against human A2058 cells after 96 hrs by CellTiter-Glo assay; type: functional, cell-based; conditions: A2058, 96 h
# Procedure, shortened: (§1)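 A2058 melanoma and H522 lung cancer cell lines, run at Eisai by procedures similar to those used for the H460 line; activity reported as IC50.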
# NCI-H522 = assay: Antiproliferative activity against human NCI-H522 cells after 96 hrs by CellTiter-Glo assay; type: functional, cell-based; conditions: NCI-H522, 96 h; procedure, shortened: as §1
# A2780 = assay: Antiproliferative activity against human A2780 cells after 2 days by Alamar blue assay; conditions: A2780, 48 h
IC50 (NCI-H522),IC50 (A2780),Structure (SMILES),IC50 (A2058)
< 10 µM,6.4 µM,CCCCCCCCCCCCC[C@H](O)[C@@H]1CC[C@@H]([C@H]2CC[C@H]([C@@H](O)CCCC(O)CCCCCC3=C[C@H](C)OC3=O)O2)O1 (relative stereo),6.6 µM
< 10 µM,8.8 µM,CCCCCCCCCCC[C@H](O)[C@@H]1CC[C@@H]([C@H]2CC[C@H]([C@@H](O)CCCCCCCC[C@H](O)CCC3=C[C@H](C)OC3=O)O2)O1 (relative stereo),7.2 µM
